# Measured values collected from several papers.
# Protocols differ between the studies behind these lines.
# Target: Dual specificity protein kinase CLK2 (CLK2, Homo sapiens, UniProt P49760)
SMILES,observed,action,method,concentration,quantity,value
COc1cc2ncnc(Nc3ccc(Oc4ccccc4)c(C)c3C)c2cc1OC,enzyme activity,inhibitor,,1 µM,inhibition,3%
FC(F)c1nc2ccccc2n1-c1nc(N2CCOCC2)nc(N2CCOCC2)n1,enzyme activity,inhibitor,,10 µM,remaining activity,85%
CCN1CCC2(CC1)NC(=O)c1c(c3ccc(Cl)c(Cl)c3n1C)C2C#N (racemic),thermal stability,,DSF,10 µM,ΔTm,1.4 °C
Cc1ccc(C(=O)Nc2ccc(CN3CCN(C)CC3)c(C(F)(F)F)c2)cc1C#Cc1cnc2cccnn12,enzyme activity,inhibitor,,23.5 nM,remaining activity,94%
CC(C)(C)c1nc(-c2cccc(NS(=O)(=O)c3c(F)cccc3F)c2F)c(-c2ccnc(N)n2)s1,enzyme activity,inhibitor,radiometric,1 µM,remaining activity,98%
COc1cc(Nc2cnc(C#N)c(O[C@H](C)CN(C)C)n2)ncc1-c1cnn(C)c1,enzyme activity,inhibitor,radiometric,10 µM,remaining activity,50%
CN1CC(Oc2cnc(C#N)cc2-c2ccn3nc(NC(=O)C4CC4)cc3c2)C1,enzyme activity,inhibitor,,1 µM,inhibition,1%
CN(C)C1CCN(CC#Cc2nn(C3CCCC3)c3nc(NCc4ccccc4)ncc23)C1 (stereo not drawn),enzyme activity,inhibitor,FRET,1 µM,inhibition,11%
O=C(NCc1ncc(C(F)(F)F)cc1Cl)c1ccc2c(c1)C1(CCS(=O)(=O)CC1)[C@H](C1CC1)N2S(=O)(=O)c1ccc(F)cc1,cell-free assay,,competition with immobilised ligand,1 µM,remaining binding,100%
Cc1cnc(NC2CCOCC2)nc1-n1cnc(C(=O)NC(CN)c2cc(F)cc(Cl)c2)c1 (stereo not drawn),enzyme activity,inhibitor,radiometric,1 µM,remaining activity,78%
CCCOc1ccc(OC)c(F)c1C(=O)c1ccc(C(=O)N[C@@H]2CNC[C@H]2NC(=O)c2ccc3[nH]ncc3c2)cc1,enzyme activity,inhibitor,,10 µM,remaining activity,36%
CS(=O)(=O)NCC[C@H](NC(=O)c1cncc2c1cnn2-c1ccc(F)cc1)c1ccnc(S(C)(=O)=O)c1,cell-free assay,,competition with immobilised ligand,1 µM,remaining binding,100%
Cc1sc(C(=O)NC2COC2)cc1-n1cc(NC(=O)Nc2c(F)cccc2Cl)cn1,enzyme activity,inhibitor,,10 µM,remaining activity,100%
CCC1(CC)NC(=O)c2c(c3ccc(Cl)c(Cl)c3n2C)C1C#N (stereo not drawn),thermal stability,,DSF,10 µM,ΔTm,1.3 °C
CS(=O)(=O)N1CCCC(NC(=O)[C@H](CCC2CCCCC2)NC(=O)c2ccc(CNC(=O)c3cnc4ccccn34)cc2)C1 (stereo partly drawn),cell-free assay,,competition with immobilised ligand,0.1 µM,remaining binding,98%
Cn1c2c(Cl)c(Cl)ccc2c2cc(N)[nH]c(=O)c21,thermal stability,,DSF,10 µM,ΔTm,1.3 °C
Cn1cncc1C1=CN(c2ncnc3[nH]cnc23)CCS1,enzyme activity,inhibitor,radiometric,2 µM,inhibition,97.8%
CC(=O)Nc1c(C(C)=O)c(=O)n(C)c2nc(-c3ccc(Cl)cc3Cl)c(-c3ccc(Cl)cc3)cc12,cell-free assay,,competition with immobilised ligand,1 µM,remaining binding,100%
Nc1nc(Nc2ccc(S(N)(=O)=O)cc2)sc1C(=O)c1ccccc1[N+](=O)[O-],enzyme activity,inhibitor,,0.1 µM,inhibition,60 to 66%
Nc1ncnc2occ(-c3ccc(NC(=O)Nc4cc(C(F)(F)F)ccc4F)cc3)c12,cell-free assay,inhibitor,,20 µM,remaining signal,23%
CCCOc1ccc([C@@H]2[C@@H](C(=O)O)[C@H](c3ccc4c(c3)OCO4)CN2CC(=O)Nc2c(CC)cccc2CC)cc1,cell-free assay,,competition with immobilised ligand,1 µM,remaining binding,100%
N#CCCc1ccc2c(c1)-c1[nH]c3ccc([N+](=O)[O-])cc3c1CC(=O)N2,cell-free assay,,,0.5 µM,remaining signal,104%
FC(F)(F)Oc1cccc(-c2cnc3ccc(-c4ccncc4)nn23)c1,enzyme activity,inhibitor,radiometric,5 µM,activity vs control,0.623%
CCOCCn1cc(C(=O)Nc2ccc(-n3nc(-c4cccnc4)cc3C(F)(F)F)cn2)ccc1=O,cell-free assay,,competition with immobilised ligand,1 µM,remaining binding,86%
Cn1cnc(Br)c1C1=CN(c2ncnc3[nH]cnc23)CCS1,enzyme activity,inhibitor,radiometric,50 nM,inhibition,46.1%
COc1ccc2cc(OCC3(C(=O)O)CN(C(=O)c4ccc(F)cc4)C3)ccc2c1,cell-free assay,,competition with immobilised ligand,1 µM,remaining binding,100%
Clc1ccc(Nc2nnc(Cc3ccncc3)c3ccccc23)cc1,cell-free assay,,,0.5 µM,remaining signal,87.6%
c1ccc(CNc2nc(N3CCOc4ccccc43)nc3c2CCCC3)cc1,target engagement in cells,inhibitor,chemoproteomics,20 mM,inhibition,-5.9%
Cn1c2c(Cl)c(Cl)ccc2c2cn[nH]c(=O)c21,thermal stability,,DSF,10 µM,ΔTm,2 °C
CS(=O)(=O)CCNCc1ccc(-c2ccc3ncnc(Nc4ccc(OCc5cccc(F)c5)c(Cl)c4)c3c2)o1,cell-free assay,,,0.5 µM,remaining signal,95.1%
O=C(CSc1nc2nccnc2c(=O)n1CCc1ccccc1)Nc1nccs1,enzyme activity,inhibitor,,10 µM,inhibition,15%
COCCOc1nc(-c2ccc(Cl)nc2)nc2c1CN(C(=O)c1ncn3ccccc13)CC2,cell-free assay,,competition with immobilised ligand,0.1 µM,remaining binding,100%
Cc1ccc(NC(=O)c2ccc(C)c(C(F)(F)F)c2)cc1C#Cc1nn(C2CCC(O)CC2)c2ncnc(N)c12 (stereo not drawn),cell-free assay,,,10 µM,remaining signal,47%
Cn1c2c(c3ccc(Cl)c(Cl)c31)C(C#N)C(C)(C)NC2=O (stereo not drawn),thermal stability,,DSF,10 µM,ΔTm,3.2 °C
O=C1NC(=O)c2cc(Nc3ccc(F)cc3)c(Nc3ccc(F)cc3)cc21,cell-free assay,,,0.5 µM,remaining signal,88.1%
Oc1cccc(-c2nc(N3CCOCC3)c3oc4ncccc4c3n2)c1,enzyme activity,inhibitor,,10 µM,remaining activity,25%
